Data on 16 compounds can be found in ChEMBL document CHEMBL4190391 (J Med Chem, 2018).

Experiment [1] has as its system Human immunodeficiency virus 1. Briefly: Antiviral activity against wild type HIV1 NL4-3 infected in human MT4 cells assessed as reduction in p24 Gag protein production after 7 days by chemiluminescent enzyme immunoassay. The format is functional, organism-based. The conditions noted are these: Human immunodeficiency virus 1, NL4-3, MT4, 168 h.
In experiment [2] the test system is Human immunodeficiency virus 1. Nature of the experiment: Antiviral activity against ATV resistant HIV1 harboring protease L23I/E34Q/K43I/M46I/I50L/G51A/L63P/A71V/V82A/T91A mutant infected in human MT4 cells assessed as reduction in p24 Gag protein production after 7 days by chemiluminescent enzyme immunoassay. The format is functional, organism-based. The settings on record: Human immunodeficiency virus 1, MT4, 168 h. Summed up: (§1)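 Variants had been selected by passaging HIV-1 NL4-3 in MT-4 cells under increasing PI concentrations (up to 5 μM). Assays were run in duplicate; values are means (± S.D.) of two independent experiments.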

Experiment [3] deals with Human immunodeficiency virus 1. Nature of the experiment: Antiviral activity against LPV resistant HIV1 harboring protease L10F/[…]I54V/V82A mutant infected in human MT4 cells assessed as reduction in p24 Gag protein production after 7 days by chemiluminescent enzyme immunoassay. The format is functional, organism-based. The settings on record: Human immunodeficiency virus 1, MT4, 168 h. A digest of the protocol:
as §1

Experiment [4] deals with Human immunodeficiency virus 1. Nature of the experiment: Antiviral activity against APV resistant HIV1 harboring protease L10F/M46I/I50V/I85V mutant infected in human MT4 cells assessed as reduction in p24 Gag protein production after 7 days by chemiluminescent enzyme immunoassay. The format is functional, organism-based. The settings on record: Human immunodeficiency virus 1, MT4, 168 h. Summed up:
as §1

The test system of experiment [5] is Human immunodeficiency virus 1. Nature of the experiment: Resistance index, ratio of EC50 for antiviral activity against ATV resistant HIV1 harboring protease L23I/E34Q/K43I/M46I/I50L/G51A/L63P/A71V/V82A/T91A mutant infected in human MT4 cells to EC50 for antiviral activity against wild type HIV1 NL4-3 infected in human MT4 cells. The format is functional.
Experiment [6] has as its system Human immunodeficiency virus 1. Nature of the experiment: Resistance index, ratio of EC50 for antiviral activity against LPV resistant HIV1 harboring protease L10F/[…]I54V/V82A mutant infected in human MT4 cells to EC50 for antiviral activity against wild type HIV1 NL4-3 infected in human MT4 cells. The format is functional.
The subject of experiment [7] is Human immunodeficiency virus 1. Nature of the experiment: Resistance index, ratio of EC50 for antiviral activity against APV resistant HIV1 harboring protease L10F/M46I/I50V/I85V mutant infected in human MT4 cells to EC50 for antiviral activity against wild type HIV1 NL4-3 infected in human MT4 cells. The format is functional.
The target in experiment [8] is Protease (Human immunodeficiency virus 1, UniProt Q9YQ12). Nature of the experiment: Inhibition of wild type HIV-1 NL4-3 protease expressed in Escherichia coli Rosetta (DE3)pLysS using Ac-Thr-Ile-Nle-Nle-Gln-Arg-NH2 as substrate by fluorescence assay.
Sequence of Protease (Q9YQ12 whole entry): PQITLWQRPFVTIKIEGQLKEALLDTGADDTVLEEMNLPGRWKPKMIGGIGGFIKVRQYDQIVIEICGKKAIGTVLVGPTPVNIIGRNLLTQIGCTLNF
Experiment [9] concerns Human immunodeficiency virus 1. Briefly: Antiviral activity against HIV-1 LAI infected in human MT2 cells. The format is functional, organism-based. The conditions noted are these: Human immunodeficiency virus 1, LAI.

Each structure is given as a SMILES string.

In the case of `CC(C)CN(C[C@@H](O)[C@H](Cc1ccccc1)NC(=O)O[C@H]1CCOC1)S(=O)(=O)c1ccc(N)cc1`, the EC50 (as a rule, the concentration giving half of the maximal effect) in experiment [1] is 87 nM; in experiment [2], over 1000 nM; in experiment [3], 190 nM; in experiment [4], over 1000 nM. In addition, the “Ratio EC50” value in [5] is on record as 11; in experiment [6], 2; in [7] it was over 11.
In the case of `CC(C)CN(C[C@@H](O)[C@H](Cc1ccccc1)NC(=O)O[C@H]1CO[C@H]2OCC[C@H]21)S(=O)(=O)c1ccc(N)cc1`, the EC50 in experiment [2] was determined as 24 nM.
For `COc1ccc(S(=O)(=O)N(CC(C)C)C[C@@H](O)[C@H](Cc2ccccc2)NC(=O)O[C@H]2C[C@H]3CO[C@H]4OCC[C@@H]2[C@@H]34)cc1`, the Ki (usually a measure of affinity in units of concentration, obtained from inhibition or displacement) in [8] was found to be 0.045 nM. Further, half-maximal inhibition in experiment [9] (IC50) was put at 31 nM.
The corresponding values for `COc1ccc(S(=O)(=O)N(CC(C)C)C[C@@H](O)[C@H](Cc2ccccc2)NC(=O)O[C@@H]2C[C@@H]3CO[C@@H]4CCC[C@H]2[C@H]34)cc1` are 4.55 nM and over 1000 nM.
On to `CC(C)CN(C[C@@H](O)[C@H](Cc1cc(F)cc(F)c1)NC(=O)O[C@H]1CC2CO[C@H]3OCC[C@@H]1[C@@H]23)S(=O)(=O)c1ccc2nc(NC3CC3)sc2c1` (stereo partly specified), for which the affinity in [8] corresponds to a Ki of 0.012 nM. Besides, in experiment [9], the IC50 (as a rule, the concentration needed to halve the response being measured) came out at 0.023 nM. The EC50 in experiment [1] amounted to 2 nM; in experiment [2], 1.5 nM; in experiment [3] it was 2 nM; in experiment [4] it was 0.32 nM. For the same compound, the figures for the “Ratio EC50” value in [5], in experiment [6] and in experiment [7] were 1, 2 and 0.3, respectively.
As to `COc1ccc(S(=O)(=O)N(CC(C)C)C[C@@H](O)[C@H](Cc2ccccc2)NC(=O)O[C@H]2C[C@@H]3CO[C@@H]4OC[C@H]2[C@H]34)cc1`, the Ki in [8] stood at 0.05 nM. This compound also gave an IC50 in experiment [9] of 21 nM.
The corresponding values for `CC(C)CN(C[C@@H](O)[C@H](Cc1ccccc1)NC(=O)O[C@H]1CC2CO[C@H]3OCC[C@@H]1[C@@H]23)S(=O)(=O)c1ccc2nc(NC3CC3)sc2c1` (stereo partly specified) are 0.01 nM and 1.4 nM.
`COc1ccc(S(=O)(=O)N(CC(C)C)C[C@@H](O)[C@H](Cc2ccccc2)NC(=O)O[C@H]2C[C@H]3CCO[C@H]4OC[C@@H]2[C@@H]34)cc1` yielded a Ki in experiment [8] of 0.005 nM. This compound showed an IC50 in experiment [9] of 29 nM.
`CC(C)CN(C[C@@H](O)[C@H](Cc1cc(F)cc(F)c1)NC(=O)O[C@@H]1C[C@@H]2CO[C@@H]3OCC[C@H]1[C@H]23)S(=O)(=O)c1ccc2nc(NC3CC3)sc2c1` returned a Ki in experiment [8] of 0.002 nM. Also, the IC50 in [9] was 0.027 nM. The EC50 in [1] came to 1.2 nM; in [2], 0.6 nM; in [3], 2 nM; in [4], 0.3 nM. For the same compound, the “Ratio EC50” value in experiment [5] was found to be 0.3; in [6], 1; in experiment [7], 0.2.
`COC[C@@H]1C[C@@H]2[C@H]3[C@H](CO[C@H]3O1)C[C@@H]2OC(=O)N[C@@H](Cc1ccccc1)[C@H](O)CN(CC(C)C)S(=O)(=O)c1ccc(OC)cc1` showed a Ki in experiment [8] of 0.09 nM. The compound also came in with an IC50 in [9] of 248 nM.
For `COc1ccc(S(=O)(=O)N(CC(C)C)C[C@@H](O)[C@H](Cc2ccccc2)NC(=O)O[C@H]2C[C@H]3CO[C@H]4CCC[C@@H]2[C@@H]34)cc1` the same measures were 0.45 nM and over 1000 nM.
Take `COc1ccc(S(=O)(=O)N(CC(C)C)C[C@@H](O)[C@H](Cc2ccccc2)NC(=O)O[C@H]2C[C@H]3CO[C@H]4O[C@H](C)C[C@@H]2[C@@H]34)cc1`: the affinity in [8], expressed as Ki, was 0.05 nM. The compound also registered an IC50 in experiment [9] of 130 nM.
In turn, `COc1ccc(S(=O)(=O)N(CC(C)C)C[C@@H](O)[C@H](Cc2ccccc2)NC(=O)O[C@@H]2C[C@@H]3CO[C@@H]4OCC[C@H]2[C@H]34)cc1` had a Ki in experiment [8] of 0.008 nM. Further, inhibition in experiment [9] was half-maximal at 9 nM (IC50).
Turning to `CC(C)CN(C[C@@H](O)[C@H](Cc1ccccc1)NC(=O)O[C@@H]1C[C@@H]2CO[C@@H]3OCC[C@H]1[C@H]23)S(=O)(=O)c1ccc2nc(NC3CC3)sc2c1`, in experiment [8], the affinity, expressed as Ki, was 0.5 nM. In experiment [9], the IC50 worked out at 0.9 nM.
In the case of `COC(=O)N[C@H](C(=O)N[C@@H](Cc1ccccc1)[C@@H](O)CN(Cc1ccc(-c2ccccn2)cc1)NC(=O)[C@@H](NC(=O)OC)C(C)(C)C)C(C)(C)C` [ATAZANAVIR], the EC50 in [1] was 3.3 nM; in [2], over 1000 nM; in [3], 29 nM; in [4], 70 nM. Also, the results for the “Ratio EC50” value in experiment [5], in experiment [6] and in experiment [7] were over 303, 9 and 21, respectively.
For `Cc1cccc(C)c1OCC(=O)N[C@@H](Cc1ccccc1)[C@@H](O)C[C@H](Cc1ccccc1)NC(=O)[C@H](C(C)C)N1CCCNC1=O` [LOPINAVIR], the EC50 is over 1000 nM in experiment [2], over 1000 nM in experiment [3] and 390 nM in experiment [4].
